Assay results: ChEMBL document CHEMBL1153749, “Flavonoids from the heartwood of the Thai medicinal plant Dalbergia parviflora and their effects on estrogenic-responsive human breast cancer cells” (2009)
Activity calls are given as the source filed them. The calls are words filed in the database; no cut-off is given here.

Experiments:
Type in all cases: functional
MCF7 [1] = experiment: Estrogenic activity in human MCF7 cells assessed as drug level causing stimulation of cell proliferation equivalent to 10 pM estradiol after 96 hrs by alamar blue assay
How it was run: (§1)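 Cells seeded at 10^4 per well in phenol red-free RPMI with 5% DCC-treated FBS. Compounds added in DMSO (vehicle control 1% DMSO) for 96 h at 37 °C, 5% CO2, with serial estradiol dilutions run alongside. Alamar Blue for 3 h, fluorescence ex 530/em 590 nm. Estradiol-equivalent concentration fitted by linear regression from at least five concentrations in quadruplicate.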

T47D [2] = experiment: Estrogenic activity in human T47D cells assessed as drug level causing stimulation of cell proliferation equivalent to 100 pM estradiol after 96 hrs by alamar blue assay; how it was run: as §1
MCF7 [3] = experiment: Estrogenic activity in luciferase transfected human MCF7 cells assessed as drug level causing stimulation of cell proliferation equivalent to 100 pM estradiol by luciferase reporter gene assay
How it was run: (§2)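 Reporter assay in MCF-7 or T47D cells transiently transfected with luciferase. Compounds tested from 0.01 to 10 µM. Luciferase induction is expressed as the compound concentration equivalent to the 10 or 100 pM estradiol response. Values come from linear regression over at least five concentrations in quadruplicate.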

T47D [4] = experiment: Estrogenic activity in human T47D cells assessed as drug level causing stimulation of cell proliferation equivalent to 10 pM estradiol after 96 hrs by alamar blue assay; how it was run: as §1
T47D [5] = experiment: Estrogenic activity in luciferase transfected human T47D cells assessed as drug level causing stimulation of cell proliferation equivalent to 10 pM estradiol by luciferase reporter gene assay; how it was run: as §2
T47D [6] = experiment: Estrogenic activity in luciferase transfected human T47D cells assessed as drug level causing stimulation of cell proliferation equivalent to 100 pM estradiol by luciferase reporter gene assay; how it was run: as §2
MCF7 [7] = experiment: Estrogenic activity in human MCF7 cells assessed as drug level causing stimulation of cell proliferation equivalent to 100 pM estradiol after 96 hrs by alamar blue assay; how it was run: as §1
MCF7 [8] = experiment: Estrogenic activity in luciferase transfected human MCF7 cells assessed as drug level causing stimulation of cell proliferation equivalent to 10 pM estradiol by luciferase reporter gene assay; how it was run: as §2

Row | SMILES | Activity (MCF7 [1]) | Activity (T47D [2]) | Activity (MCF7 [3]) | Activity (T47D [4]) | Activity (T47D [5]) | Activity (T47D [6]) | Activity (MCF7 [7]) | Activity (MCF7 [8])
1 | COc1ccc(C2COc3cc(O)ccc3C2=O)c(OC)c1OC (configuration not stated) | 2.5 µM | >100 µM | >100 µM | 6.1 µM | 3.3 µM | >100 µM | 46.3 µM | >100 µM
2 | COc1ccc(C2COc3cc(O)ccc3C2=O)c(O)c1 (configuration not stated) | 5.7 µM | 33.7 µM | >100 µM | 1.5 µM | 7.3 µM | >100 µM | 45.3 µM | >100 µM
3 | COc1ccc(C2COc3cc(O)ccc3C2=O)cc1O (configuration not stated) | 24.5 µM | >100 µM | >100 µM | >100 µM | 6 µM | >100 µM | >100 µM | >100 µM
4 | COc1ccc([C@@H]2COc3cc(O)ccc3C2)c(OC)c1O | >100 µM | 6.4 µM | 7.8 µM | 0.4 µM | 6.3 µM | >100 µM | >100 µM | 0.9 µM
5 | COc1cc(O)c([C@@H]2COc3cc(O)ccc3C2)cc1OC | 1.1 µM | >100 µM | >100 µM | 0.02 µM | >100 µM | >100 µM | 0.2 µM | >100 µM
6 | COc1cc(OC)c(-c2coc3cc(O)cc(O)c3c2=O)cc1OC | >100 µM | >100 µM | 7.8 µM | 0.1 µM | 6.3 µM | >100 µM | >100 µM | 5.4 µM
7 | COc1ccc([C@H]2COc3cc(O)cc(O)c3C2=O)cc1O | 2.9 µM | 5.7 µM | 2.7 µM | 0.5 µM | 1.3 µM | >100 µM | >100 µM | 0.6 µM
8 | COc1ccc(-c2coc3cc(O)cc(O)c3c2=O)c(OC)c1 | 3.2 µM | >100 µM | >100 µM | 0.4 µM | 1.8 µM | 3.1 µM | 19.6 µM | >100 µM
9 | COc1ccc([C@H]2COc3cc(O)ccc3C2=O)c(OC)c1O | 2.1 µM | 8.9 µM | >100 µM | 2.1 µM | 0.6 µM | >100 µM | 9.4 µM | >100 µM
10 | COc1cc(-c2coc3cc(O)ccc3c2=O)ccc1O | 4.7 µM | >100 µM | 2.2 µM | >100 µM | 1.2 µM | 5.8 µM | >100 µM | 1.1 µM
11 | COc1ccc([C@@H]2COc3cc(O)ccc3C2)c(O)c1 | >100 µM | 0.2 µM | >100 µM | 0.02 µM | >100 µM | >100 µM | >100 µM | >100 µM
12 | COc1ccc(C2COc3c(ccc(O)c3O)C2)c(OC)c1O (configuration not stated) | inactive | inactive | inactive | inactive | inactive | inactive | inactive | inactive
13 | O=C1c2c(O)cc(O)cc2O[C@H](c2ccccc2)[C@H]1O | inactive | inactive | inactive | inactive | inactive | inactive | inactive | inactive
14 | COc1cc2c(cc1O)C1c3ccc(O)cc3OCC1O2 (racemic) | inactive | inactive | inactive | inactive | inactive | inactive | inactive | inactive
